According to ChEMBL document CHEMBL3352378, “Novel carbazole inhibits phospho-STAT3 through induction of protein-tyrosine phosphatase PTPN6” (J Med Chem, 2014):
The source made the active and inactive calls. The calls are words filed in the database; no cut-off is given here.

Assays:
[1] = target: Tyrosine-protein phosphatase non-receptor type 6 (Homo sapiens) (UniProt P29350); assay: Induction of PTPN6 in human Hs578T cells assessed as inhibition of STAT3 phosphorylation at 3 uM after 16 hrs by Western blotting analysis in presence of pervanadate; type: cell-based; conditions: Hs-578T
Chain of Tyrosine-protein phosphatase non-receptor type 6 (Homo sapiens) (P29350 whole entry): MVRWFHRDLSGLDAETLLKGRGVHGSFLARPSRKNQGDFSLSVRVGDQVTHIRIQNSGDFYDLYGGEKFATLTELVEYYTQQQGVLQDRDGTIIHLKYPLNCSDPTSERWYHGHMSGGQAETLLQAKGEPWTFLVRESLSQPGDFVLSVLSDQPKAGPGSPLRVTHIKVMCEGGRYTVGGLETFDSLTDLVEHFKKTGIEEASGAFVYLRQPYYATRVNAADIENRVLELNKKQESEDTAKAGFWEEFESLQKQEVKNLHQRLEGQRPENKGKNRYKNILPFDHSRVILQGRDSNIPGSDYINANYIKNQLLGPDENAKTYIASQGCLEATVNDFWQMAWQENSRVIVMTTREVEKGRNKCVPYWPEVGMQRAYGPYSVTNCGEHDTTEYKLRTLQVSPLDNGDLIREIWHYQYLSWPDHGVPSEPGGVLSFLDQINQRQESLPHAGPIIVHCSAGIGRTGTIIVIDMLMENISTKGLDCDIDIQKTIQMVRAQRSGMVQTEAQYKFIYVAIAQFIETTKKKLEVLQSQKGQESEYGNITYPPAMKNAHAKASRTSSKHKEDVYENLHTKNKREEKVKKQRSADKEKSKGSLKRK
Summary of the method: (§1)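 HS578T and SUM149PT cells treated for 16 h without or with increasing pervanadate as a phosphatase inhibitor; JAK1/2 inhibitor CP690550 run in parallel. Lysates immunoblotted for phospho-STAT3 (Y705), with β-actin as loading control.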

[2] = target: Tyrosine-protein phosphatase non-receptor type 6 (Homo sapiens) (UniProt P29350); assay: Induction of PTPN6 in human SUM149PT cells assessed as inhibition of STAT3 phosphorylation at 3 uM after 16 hrs by Western blotting analysis in presence of pervanadate; type: cell-based; summary of the method: as §1

inhibition [1]: Active
inhibition [2]: Active
Structure (SMILES): C[C@@H]1CCN(C(=O)CC#N)C[C@@H]1N(C)c1ncnc2[nH]ccc12
